By pIC50 is commonly meant the IC50 on a negative log10 scale, so that one unit is a factor of ten. A low value points to a large IC50. For orientation: T/C means the ratio of treated to control.

Data set [1] in a line: Antiproliferative activity against human H7402 cells after 48 hrs by MTT assay. The data set is classed as functional, cell-based. The note with it: H7402, 48 h. In a few lines: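 Cells kept in RPMI1640 with 10% FBS at 37 °C, 5% CO2. Seeded 5000 per well and allowed at least 4 h to settle, then exposed to a range of compound concentrations for 48 h. 1% MTT solution added for 4 h, formazan dissolved in DMSO over 15 min, OD read at 570 nm. Values are the mean of three experiments.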
On the technique in general: Tetrazolium dyes change colour on reduction, which living cells bring about.

Data set [2] can be described thus: Antitumor activity against human H7402 cells xenografted in mouse assessed as tumor increment ratio at 100 mg/kg/day, po for 16 days relative to control. The data set is classed as functional. In short, it runs like this:
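Male athymic nude mice, 4-6 weeks old, inoculated subcutaneously in the right axilla with 6.88×10^7 H7402 cells. After 8 days, at about 140 mm³ mean tumor volume, mice were randomized to groups of seven. Daily gavage for 16 days; controls received an equal volume of PBS. Tumors were measured by caliper every three days, V=ab²/2. T/C% = treated RTV/control RTV, where RTV = Vt/V0. Two-tailed t test.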
In general terms: A xenograft is tissue or cells of one species grown in another, often human tumour cells in immunodeficient mice.

In data set [3] the test system is Mus musculus. The data set is described as follows: Toxicity in human H7402 cells xenografted mouse assessed as change in toxic effect at 100 mg/kg/day, po for 16 days. In kind it is organism-based. The note with it: in vivo, 384 h. In short, it runs like this:
(§1)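 H7402 subcutaneous xenograft in male athymic nude mice, seven per group, started once tumors reached about 140 mm³. Compound given daily by gavage for 16 days; controls received an equal volume of PBS. Body weight recorded every three days, and toxicity monitored during treatment.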

In data set [4] the test system is Mus musculus. Description: Toxicity in human H7402 cells xenografted mouse assessed as change in body weight at 100 mg/kg/day, po for 16 days. The data set is classed as organism-based. The note with it: in vivo, 384 h. In short, it runs like this:
as §1

pIC50: −log10 of the molar value.

Regarding `O=C(CCCCCCC(=O)Nc1ccccc1)NO` [VORINOSTAT], the pIC50 in data set [1] was 5.00. For the same compound, in data set [2], the T/C is 75.53%. Besides, the Activity entry with Mus musculus [3] and in the data set with Mus musculus [4] was “Non-toxic” throughout.

Source of the values: ChEMBL document CHEMBL3593221, “Design, synthesis and preliminary biological evaluation of indoline-2,3-dione derivatives as novel HDAC inhibitors” (Bioorg Med Chem, 2015).
